Results: ChEMBL document CHEMBL1148008, “Antimicrobial and cytotoxic activity of agelasine and agelasimine analogs” (Bioorg Med Chem, 2007)
Converted amounts (≈) assume the structure as drawn.

Assays:
[1] = Cytotoxicity against CEM/s cells; type: functional, cell-based; settings: Homo sapiens
Outline: (§1)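 Fluorometric microculture cytotoxicity assay (FMCA) read-out; IC50 values reported.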

Staphylococcus aureus = experiment: Antibacterial activity against Staphylococcus aureus ATCC 25923 after 20 hrs by broth microdilution method; type: functional; settings: ATCC 25923, 20 h
Outline: (§2)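 Strains grown 24 h at 35 °C on tryptone-soya agar. Colonies suspended in saline to 0.5 McFarland, then diluted 1:10 in Mueller-Hinton broth (~10⁷ CFU/mL). Inoculum added to twofold dilutions in broth (final 0.125–32 µg/mL) in triplicate. Incubated aerobically at 35 °C for 20 h. MIC is the lowest concentration giving complete growth inhibition. Repeated at least once; gentamycin/streptomycin served as QC.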

Pichia kudriavzevii = experiment: Antifungal activity against Candida krusei ATCC 6258; type: functional
[2] = Cytotoxicity against RPMI 8226/s cells; type: functional, cell-based; settings: Homo sapiens, RPMI8226/S; outline: as §1
[3] = tested on: Bacteroides thetaiotaomicron; experiment: Antibacterial activity against Bacteroides thetaiotaomicron after 20 hrs by broth microdilution method; type: functional
[4] = tested on: Mycobacterium tuberculosis; experiment: Antimicrobial activity against Mycobacterium tuberculosis at 6.25 ug/mL after 20 hrs by broth microdilution method; type: functional
Bacteroides fragilis = experiment: Antibacterial activity against Bacteroides fragilis after 20 hrs by broth microdilution method; type: functional
ACHN = experiment: Cytotoxicity against ACHN cells; type: functional, cell-based; settings: Homo sapiens; outline: as §1
U-937/GTB = experiment: Cytotoxicity against U937 GTB cells; type: functional, cell-based; settings: Homo sapiens; outline: as §1
Escherichia coli = experiment: Antibacterial activity against Escherichia coli ATCC 25922 after 20 hrs by broth microdilution method; type: functional; settings: ATCC 25922, 20 h; outline: as §2
[5] = tested on: Mycobacterium tuberculosis; experiment: Antimicrobial activity against Mycobacterium tuberculosis after 20 hrs by broth microdilution method; type: functional
Pseudomonas aeruginosa = experiment: Antibacterial activity against Pseudomonas aeruginosa after 20 hrs by broth microdilution method; type: functional
Enterococcus faecalis = experiment: Antimicrobial activity against Enterococcus faecalis after 20 hrs by broth microdilution method; type: functional
Streptococcus pyogenes = experiment: Antibacterial activity against Streptococcus pyogenes after 20 hrs by broth microdilution method; type: functional

## CO/N=c1\[nH]cnc2c1[n+](C/C=C(\C)CC/C=C(\C)CCC=C(C)C)cn2C
[1]
  IC50: 1.16 µM
Staphylococcus aureus
  MIC: 8 mg/L
Pichia kudriavzevii
  MIC: 8 mg/L
[2]
  IC50: 1.24 µM
[3]
  MIC: 16 mg/L
[4]
  inhibition at 6.25 µg/mL: 99%
Bacteroides fragilis
  MIC: 16 mg/L
ACHN
  IC50: 40.4 µM
U-937/GTB
  IC50: 1.32 µM
Escherichia coli
  MIC: 16 mg/L
[5]
  MIC: 3.13 mg/L

## CO/N=c1\[nH]cnc2c1[n+](C/C=C(\C)CC/C=C(\C)CC/C=C(\C)CCC=C(C)C)cn2C
[1]
  IC50: 1.91 µM
Pseudomonas aeruginosa
  MIC: > 32 mg/L
Staphylococcus aureus
  MIC: 4 mg/L
Pichia kudriavzevii
  MIC: 2 mg/L
[2]
  IC50: 1.11 µM
[3]
  MIC: 8 mg/L
Bacteroides fragilis
  MIC: 8 mg/L
Enterococcus faecalis
  MIC: 8 mg/L
Streptococcus pyogenes
  MIC: 4 mg/L
ACHN
  IC50: 7.38 µM
U-937/GTB
  IC50: 1.42 µM
Escherichia coli
  MIC: 16 mg/L

## CC(C)=CCC/C(C)=C/CC/C(C)=C/CC/C(C)=C/C[n+]1cn(C)c2ncnc(N)c21
[1]
  IC50: 3.06 µM
Staphylococcus aureus
  MIC: 32 mg/L
Pichia kudriavzevii
  MIC: > 16 mg/L
[2]
  IC50: 2.79 µM
ACHN
  IC50: 20.3 µM
U-937/GTB
  IC50: 3.17 µM
Escherichia coli
  MIC: > 32 mg/L

## CC(C)=CCC/C(C)=C/CC/C(C)=C/CC/C(C)=C/Cn1cnc2c1C(=N)N(C)CN2C
[1]
  IC50: 3.15 µM
Staphylococcus aureus
  MIC: 16 mg/L (≈ 36.6 µM)
Pichia kudriavzevii
  MIC: 16 mg/L (≈ 36.6 µM)
[2]
  IC50: 2.51 µM
[4]
  inhibition at 6.25 µg/mL: 99%
ACHN
  IC50: 5.16 µM
U-937/GTB
  IC50: 3.36 µM
Escherichia coli
  MIC: > 32 mg/L
[5]
  MIC: 3.13 mg/L (≈ 7.15 µM)

## CC(C)=CCC/C(C)=C/CC/C(C)=C/CC/C(C)=C/Cn1cnc2c1c(=N)ncn2C
[1]
  IC50: 7.77 µM
Staphylococcus aureus
  MIC: 4 mg/L (≈ 9.49 µM)
Pichia kudriavzevii
  MIC: 2 mg/L (≈ 4.74 µM)
[2]
  IC50: 6.78 µM
[4]
  inhibition at 6.25 µg/mL: 84%
ACHN
  IC50: 12.3 µM
U-937/GTB
  IC50: 6.4 µM
Escherichia coli
  MIC: 8 mg/L (≈ 19 µM)

## Cc1ncc([N+](=O)[O-])n1CCO [METRONIDAZOLE]
[3]
  MIC: 1 mg/L (≈ 5.84 µM)
Bacteroides fragilis
  MIC: 0.5 mg/L (≈ 2.92 µM)

## CC(C)=CCC/C(C)=C/CC/C(C)=C/CC/C(C)=C/Cn1cnc2ncnc(N)c21
[1]
  IC50: 2.88 µM
Staphylococcus aureus
  MIC: > 32 mg/L
Pichia kudriavzevii
  MIC: > 16 mg/L
[2]
  IC50: 2.78 µM
[4]
  inhibition at 6.25 µg/mL: 99%
ACHN
  IC50: 7.24 µM
U-937/GTB
  IC50: 3.6 µM
Escherichia coli
  MIC: > 32 mg/L
[5]
  MIC: 1.56 mg/L (≈ 3.83 µM)

## CC(C)=CCC/C(C)=C/CC/C(C)=C/CC/C(C)=C/C[n+]1cn(C)c2nc[nH]/c(=N\OCc3ccccc3)c21
[1]
  IC50: 14 µM
Staphylococcus aureus
  MIC: 6 mg/L
Pichia kudriavzevii
  MIC: 1 mg/L
[2]
  IC50: 8.24 µM
[3]
  MIC: 16 mg/L
[4]
  inhibition at 6.25 µg/mL: 99%
Bacteroides fragilis
  MIC: 8 mg/L
ACHN
  IC50: 20.9 µM
U-937/GTB
  IC50: 6.79 µM
Escherichia coli
  MIC: > 32 mg/L
[5]
  MIC: 3.13 mg/L

## Cn1c[n+](Cc2ccccc2)c2c(N)ncnc21.[Cl-]
[1]
  IC50: > 80 µM
Staphylococcus aureus
  MIC: > 32 mg/L
[2]
  IC50: > 80 µM
[3]
  MIC: > 32 mg/L
[4]
  inhibition at 6.25 µg/mL: 0%
Bacteroides fragilis
  MIC: > 32 mg/L
ACHN
  IC50: > 80 µM
U-937/GTB
  IC50: > 80 µM
Escherichia coli
  MIC: > 32 mg/L

## CC(C)=CCC/C(C)=C\CC/C(C)=C/C[n+]1cn(C)c2nc[nH]/c(=N\OCc3ccccc3)c21
[1]
  IC50: 10 µM
Staphylococcus aureus
  MIC: 8 mg/L
[2]
  IC50: 6.76 µM
[3]
  MIC: 4 mg/L
[4]
  inhibition at 6.25 µg/mL: 99%
Bacteroides fragilis
  MIC: 4 mg/L
ACHN
  IC50: 25.2 µM
U-937/GTB
  IC50: 7.55 µM
Escherichia coli
  MIC: 12 mg/L
[5]
  MIC: 3.13 mg/L

## CC(C)=CCC/C(C)=C/CC/C(C)=C/CC/C(C)=C/C[n+]1cn(C)c2nc[nH]/c(=N\OC(C)(C)C)c21
[1]
  IC50: 3.86 µM
Staphylococcus aureus
  MIC: 24 mg/L
Pichia kudriavzevii
  MIC: 2 mg/L
[2]
  IC50: 2.09 µM
[4]
  inhibition at 6.25 µg/mL: 100%
ACHN
  IC50: 8.4 µM
U-937/GTB
  IC50: 4.87 µM
Escherichia coli
  MIC: > 32 mg/L
[5]
  MIC: 3.13 mg/L

## CO/N=c1\[nH]cnc2c1[n+](C/C=C(\C)CC/C=C(/C)CCC=C(C)C)cn2C
[1]
  IC50: 1.23 µM
Staphylococcus aureus
  MIC: 6 mg/L
[2]
  IC50: 0.736 µM
[3]
  MIC: 16 mg/L
[4]
  inhibition at 6.25 µg/mL: 98%
Bacteroides fragilis
  MIC: 32 mg/L
ACHN
  IC50: 28.7 µM
U-937/GTB
  IC50: 1.4 µM
Escherichia coli
  MIC: 16 mg/L
[5]
  MIC: 3.13 mg/L
